Active and inactive are the calls of the source. No cut-off for these calls is given here. Numbered stars: 1 amine (or outer) side, 2 acyl side, 3 side chain; on linkers, the order of the positions; unused ones are H or OH. Side chains are listed from the residue outwards. Peptide text beside a SMILES is read from it. * marks the point of attachment. X2 = NCCCC[C@H](NC(=O)[C@@H](N)CCCCN)C(=O)N[C@@H](CCCCNC(=O)c1ccc(B(O)O)cc1)C(=O)*; X1 = NCCCC[C@H](N)C(=O)N[C@@H](CCCCNc1c2ccccc2nc2ccccc12)C(=O)*; X3 = NCCCC[C@H](N)C(=O)N[C@@H](CCCCNC(=O)c1ccc(B(O)O)cc1)C(=O)*; Benzoyl(4-B(OH)2) = O=C(c1ccc(B(O)O)cc1)*; Acridin9yl = c1ccc2c(*)c3ccccc3nc2c1; εLys = N[C@@H](CCCCN[*:1])C(=O)[*:2]
How the values were obtained:
[1] = Binding affinity to HIV1 wild type [32P]-labeled RRE-2B RNA after 4 hrs by electrophoretic mobility shift assay; design: species or system Human immunodeficiency virus 1
Method in brief: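 5'-³²P RRE-IIB (4 nM in 2x phosphate buffer, pH 7.0) is refolded at 95 °C for 3 min, then rt for 20 min. It is mixed 1:1 with peptide in water (final 0.001–10 µM) for 4 h at rt. Complexes are resolved by 10% native PAGE at 4 °C. Kd is the 50%-binding concentration from a sigmoidal fit of % RNA bound vs log[peptide]. Triplicates.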

[2] = Cytotoxicity against human U87 cells transfected with CD4/CXCR4 assessed as decrease in cell viability up to 100 uM after 24 hrs by MTT assay; format: toxicity, cell-based; details: u-87mg atcc
Method in brief: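 U87 CXCR4 cells are seeded at 1 x 10⁴/well and incubated overnight at 37 °C in 5% CO₂. They are treated with 100, 50 or 10 µM (final) compound for 24 h. Tetrazolium dye is added for 4 h, then solubilization/stop solution for 1 h. A570 is read and normalized to untreated cells set at 1.0.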

[3] = tested on: Human immunodeficiency virus 1; assay: (§1) Antiviral activity against HIV1 NL4-3 infected in human U87 cells transfected with CD4/CXCR4 assessed as inhibition of viral replication at 100 uM preincubated for 1 hr followed by viral infection for 24 hrs and subsequent compound wash out and addition of additional compound measured at 72 hrs post infection by p24 assay; format: functional, cell-based; details: U-87MG ATCC
Method in brief: (§2)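 U87-CD4/CXCR4 cells are seeded at 1 x 10⁴/well and left to adhere overnight. Compounds come from 1 mM stocks in water, diluted in RPMI. Cells are pretreated for 1 h, then infected with NL4-3 (CXCR4-tropic) at MOI 0.01 for 24 h. Cells are PBS-washed and given fresh medium with more compound. p24 is quantified in supernatant at 72 h post-infection.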

[4] = Cytotoxicity against HIV1 NL4-3 infected human U87 cells transfected with CD4/CXCR4 assessed as decrease in cell viability at 20 to 80 uM after 72 hrs by MTT assay; format: toxicity, cell-based; details: u-87mg atcc
[5] = tested on: Human immunodeficiency virus 1; assay: as §1, with “replication” for “replication at 100 uM”; format: functional, cell-based; details: for inhibition: U-87MG ATCC; for IC50: Human immunodeficiency virus 1, NL4-3, U-87 MG; method in brief: as §2
[6] = tested on: Human immunodeficiency virus 1; assay: as §1, with “40” for “100”, “assay relative to control” for “assay”; format: functional, U-87MG ATCC; details: Human immunodeficiency virus 1, NL4-3, U-87 MG; method in brief: as §2
[7] = tested on: Human immunodeficiency virus 1; assay: as §1, with “10” for “100”, “assay relative to control” for “assay”; format: functional, U-87MG ATCC; details: Human immunodeficiency virus 1, NL4-3, U-87 MG; method in brief: as §2
[8] = tested on: Human immunodeficiency virus 1; assay: Binding affinity to HIV1 wild type [32P]-labeled RRE-2B RNA assessed as protection of RNA from RNase T1-induced cleavage by footprinting method
Method in brief: (§3)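 5'-³²P RRE-IIB (10 nM) plus unlabeled RRE-IIB (200 nM) is heated to 95 °C for 3 min and snap-cooled. It is incubated with peptide on ice for 4 h in 10 mM Tris pH 7, 100 mM KCl, 10 mM MgCl₂. Digestion is on ice for 1 h, with RNase T1 at 1 U or RNase A at 20 ng. Cleavage is stopped by precipitation, run on 12% PAGE with 7.5 M urea, and read by autoradiography.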

[9] = tested on: Human immunodeficiency virus 1; assay: Binding affinity to HIV1 wild type [32P]-labeled RRE-2B RNA assessed as protection of RNA from RNase A-induced cleavage at 0.2 to 20 uM by footprinting method; method in brief: as §3
[10] = tested on: Human immunodeficiency virus 1; assay: Binding affinity to HIV1 wild type 2-aminopurine-labeled RRE-2B RNA assessed as 1:1 binding stoichiometry between compound and RNA at 0.25 to 4 molar ratio of compound/RNA by Job plot method

Structure (SMILES)	Kd [1]	Activity [2]	inhibition [3]	Activity [4]	also measured
CC(C)C[C@H](NC(=O)[C@H](CCCCN)NC(=O)[C@H](CCCCNC(=O)[C@H](CCCCN)NC(=O)[C@H](CCCCN)NC(=O)[C@@H](N)CCCCN)NC(=O)[C@H](CCCCN)NC(=O)[C@H](CCCCN)NC(=O)[C@@H](N)CCCCN)C(=O)N[C@@H](CCCCNc1c2ccccc2nc2ccccc12)C(=O)N[C@@H](Cc1ccc(O)cc1)C(N)=O (H-KKKK([Lys-Lys-Lys])KLK(Acridin9yl)Y-NH2)	20 nM	Non-Toxic	Active	Non-Toxic	
NCCCC[C@H](NC(=O)[C@H](CCCCN)NC(=O)[C@@H](N)CCCCN)C(=O)NCCCC[C@H](NC(=O)[C@H](CCCCN)NC(=O)[C@H](CCCCN)NC(=O)[C@@H](N)CCCCN)C(=O)N[C@@H](CCCCNc1c2ccccc2nc2ccccc12)C(=O)N[C@@H](CCCCNc1c2ccccc2nc2ccccc12)C(=O)N[C@@H](CCCCN)C(=O)N[C@@H](Cc1ccc(O)cc1)C(N)=O (H-KKKK([Lys-Lys-Lys])K(Acridin9yl)K(Acridin9yl)KY-NH2)		Non-Toxic	Active	Non-Toxic	inhibition [5]: Dose-dependent effect; inhibition at 40 µM [6]: 90%
CC(C)C[C@H](NC(=O)[C@@H](N)CCCCN)C(=O)N[C@@H](CCCCN)C(=O)NCCCC[C@H](NC(=O)[C@H](CCCCN)NC(=O)[C@H](CC(C)C)NC(=O)[C@@H](N)CCCCN)C(=O)N[C@@H](CCCCN)C(=O)N[C@@H](CCCCN)C(=O)N[C@@H](CCCCNC(=O)c1ccc(B(O)O)cc1)C(=O)N[C@@H](Cc1ccc(O)cc1)C(N)=O (H-KLKK([Lys-Leu-Lys])KKK(Benzoyl(4-B(OH)2))Y-NH2)	1430 nM	Non-Toxic			inhibition at 10 µM [7]: 40%
CC(C)C[C@H](NC(=O)[C@H](CCCCNC(=O)c1ccc(B(O)O)cc1)NC(=O)[C@H](CC(C)C)NC(=O)[C@H](CCCCNC(=O)[C@H](CCCCN)NC(=O)[C@H](CCCCN)NC(=O)[C@@H](N)CCCCN)NC(=O)[C@H](CCCCN)NC(=O)[C@H](CCCCN)NC(=O)[C@@H](N)CCCCN)C(=O)N[C@@H](Cc1ccc(O)cc1)C(N)=O (H-KKKK([Lys-Lys-Lys])LK(Benzoyl(4-B(OH)2))LY-NH2)	130 nM	Non-Toxic			
CC(C)C[C@H](NC(=O)[C@H](CCCCNC(=O)[C@H](CCCCN)NC(=O)[C@H](CCCCN)NC(=O)[C@@H](N)CCCCN)NC(=O)[C@H](CCCCN)NC(=O)[C@H](CCCCN)NC(=O)[C@@H](N)CCCCN)C(=O)N[C@@H](CCCCNC(=O)c1ccc(B(O)O)cc1)C(=O)N[C@@H](CCCCNC(=O)c1ccc(B(O)O)cc1)C(=O)N[C@@H](Cc1ccc(O)cc1)C(N)=O (H-KKKK([Lys-Lys-Lys])LK(Benzoyl(4-B(OH)2))K(Benzoyl(4-B(OH)2))Y-NH2)	280 nM	Non-Toxic	Active	Non-Toxic	
CC(C)C[C@H](NC(=O)[C@H](CCCCN)NC(=O)[C@H](CCCCNC(=O)[C@H](CCCCN)NC(=O)[C@H](CCCCNc1c2ccccc2nc2ccccc12)NC(=O)[C@@H](N)CCCCN)NC(=O)[C@H](CCCCN)NC(=O)[C@H](CCCCNc1c2ccccc2nc2ccccc12)NC(=O)[C@@H](N)CCCCN)C(=O)N[C@@H](CCCCNC(=O)c1ccc(B(O)O)cc1)C(=O)N[C@@H](Cc1ccc(O)cc1)C(N)=O (H-KK(Acridin9yl)KK([Lys-X1])KLK(Benzoyl(4-B(OH)2))Y-NH2)	70 nM	Dose-dependent effect	Active	Non-Toxic	inhibition at 10 µM [7]: 60%; IC50 [5]: 7300 nM; inhibition [5]: Dose-dependent effect; inhibition at 40 µM [6]: 90%
CC(C)C[C@H](NC(=O)[C@H](CC(C)C)NC(=O)[C@H](CCCCNC(=O)[C@H](CCCCN)NC(=O)[C@H](CCCCNC(=O)c1ccc(B(O)O)cc1)NC(=O)[C@@H](N)CCCCN)NC(=O)[C@H](CCCCN)NC(=O)[C@H](CCCCNC(=O)c1ccc(B(O)O)cc1)NC(=O)[C@@H](N)CCCCN)C(=O)N[C@@H](CCCCN)C(=O)N[C@@H](Cc1ccc(O)cc1)C(N)=O (H-KK(Benzoyl(4-B(OH)2))KK([Lys-X3])LLKY-NH2)	660 nM	Non-Toxic			
CC(C)C[C@H](NC(=O)[C@H](CCCCN)NC(=O)[C@H](CCCCNC(=O)[C@H](CCCCNC(=O)c1ccc(B(O)O)cc1)NC(=O)[C@H](CCCCN)NC(=O)[C@@H](N)CCCCN)NC(=O)[C@H](CCCCNC(=O)c1ccc(B(O)O)cc1)NC(=O)[C@H](CCCCN)NC(=O)[C@@H](N)CCCCN)C(=O)N[C@@H](CCCCNC(=O)c1ccc(B(O)O)cc1)C(=O)N[C@@H](Cc1ccc(O)cc1)C(N)=O (H-KKK(Benzoyl(4-B(OH)2))K(X2)KLK(Benzoyl(4-B(OH)2))Y-NH2)	120 nM	Non-Toxic			
CC(C)C[C@H](NC(=O)[C@H](CCCCNC(=O)[C@H](CCCCN)NC(=O)[C@H](CC(C)C)NC(=O)[C@@H](N)CCCCN)NC(=O)[C@H](CCCCN)NC(=O)[C@H](CC(C)C)NC(=O)[C@@H](N)CCCCN)C(=O)N[C@@H](CCCCN)C(=O)N[C@@H](CCCCNC(=O)c1ccc(B(O)O)cc1)C(=O)N[C@@H](Cc1ccc(O)cc1)C(N)=O (H-KLKK([Lys-Leu-Lys])LKK(Benzoyl(4-B(OH)2))Y-NH2)	300 nM	Non-Toxic			
CC(C)C[C@H](NC(=O)[C@H](CCCCN)NC(=O)[C@H](CCCCNC(=O)[C@H](CCCCN)NC(=O)[C@H](CCCCN)NC(=O)[C@@H](N)CCCCNc1c2ccccc2nc2ccccc12)NC(=O)[C@H](CCCCN)NC(=O)[C@H](CCCCN)NC(=O)[C@@H](N)CCCCNc1c2ccccc2nc2ccccc12)C(=O)N[C@@H](CCCCNC(=O)c1ccc(B(O)O)cc1)C(=O)N[C@@H](Cc1ccc(O)cc1)C(N)=O (H-K(Acridin9yl)KKK([Lys-Lys-εLys-Acridin9yl])KLK(Benzoyl(4-B(OH)2))Y-NH2)	60 nM	Non-Toxic	Active	Non-Toxic	IC50 [5]: 10100 nM; inhibition [5]: Dose-dependent effect; inhibition at 40 µM [6]: 90%; Activity [8]: Dose-dependent effect; Activity [9]: Active; Activity [10]: Active
CC(C)C[C@H](NC(=O)[C@@H](N)CC(C)C)C(=O)N[C@@H](CCCCN)C(=O)NCCCC[C@H](NC(=O)[C@H](CCCCN)NC(=O)[C@H](CC(C)C)NC(=O)[C@@H](N)CC(C)C)C(=O)N[C@@H](CCCCN)C(=O)N[C@@H](CCCCNC(=O)c1ccc(B(O)O)cc1)C(=O)N[C@@H](CCCCN)C(=O)N[C@@H](Cc1ccc(O)cc1)C(N)=O (H-LLKK([Lys-Leu-Leu])KK(Benzoyl(4-B(OH)2))KY-NH2)	210 nM	Non-Toxic			
CC(C)C[C@H](NC(=O)[C@H](CCCCN)NC(=O)[C@@H](N)CCCCN)C(=O)NCCCC[C@H](NC(=O)[C@H](CC(C)C)NC(=O)[C@H](CCCCN)NC(=O)[C@@H](N)CCCCN)C(=O)N[C@@H](CCCCN)C(=O)N[C@@H](CCCCNC(=O)c1ccc(B(O)O)cc1)C(=O)N[C@@H](CCCCNC(=O)c1ccc(B(O)O)cc1)C(=O)N[C@@H](Cc1ccc(O)cc1)C(N)=O (H-KKLK([Leu-Lys-Lys])KK(Benzoyl(4-B(OH)2))K(Benzoyl(4-B(OH)2))Y-NH2)	170 nM	Non-Toxic			
CC(C)C[C@H](NC(=O)[C@H](CCCCNc1c2ccccc2nc2ccccc12)NC(=O)[C@H](CCCCNC(=O)[C@H](CCCCN)NC(=O)[C@H](CCCCN)NC(=O)[C@@H](N)CCCCN)NC(=O)[C@H](CCCCN)NC(=O)[C@H](CCCCN)NC(=O)[C@@H](N)CCCCN)C(=O)N[C@@H](CCCCN)C(=O)N[C@@H](Cc1ccc(O)cc1)C(N)=O (H-KKKK([Lys-Lys-Lys])K(Acridin9yl)LKY-NH2)	140 nM	Non-Toxic	Active		
CC(C)C[C@H](NC(=O)[C@H](CCCCN)NC(=O)[C@@H](N)CCCCN)C(=O)NCCCC[C@H](NC(=O)[C@H](CC(C)C)NC(=O)[C@H](CCCCN)NC(=O)[C@@H](N)CCCCN)C(=O)N[C@@H](CC(C)C)C(=O)N[C@@H](CCCCN)C(=O)N[C@@H](CCCCNC(=O)c1ccc(B(O)O)cc1)C(=O)N[C@@H](Cc1ccc(O)cc1)C(N)=O (H-KKLK([Leu-Lys-Lys])LKK(Benzoyl(4-B(OH)2))Y-NH2)	330 nM	Non-Toxic			

Source: ChEMBL document CHEMBL3853263, “Effect of intercalator and Lewis acid-base branched peptide complex formation: boosting affinity towards HIV-1 RRE RNA” (Medchemcomm, 2016)
